Values joined by “and” are separate entries in the source; they are usually repeats but may differ in a detail not shown here. Equal values may be shown once.
Tested on: U2OS
Assay: Multiplex assay against U2OS
Format: toxicity, cell-based
Details: human, number of replicates 2
Procedure, shortened: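 Phenotypes for tubulin, mitochondrial mass and membrane permeability are expressed as per cents of healthy-nucleus cells. Cells were stained live at seeding with Hoechst33342, BioTracker Green Microtubule Cytoskeleton Dye, MitoTracker Red and Annexin V Alexa Fluor 680, then imaged after compound addition on a CQ1 microscope at 37°C and 5% CO2. Machine-learning gating in CellPathfinder separated Hoechst high-intensity objects from normal cells, divided normal cells by nuclear state (healthy, pyknosed, fragmented) and divided pyknosed cells into mitotic or apoptotic.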

[1] = 12 h, 1 µM, compound concentration 1 uM
[2] = 12 h, 10 µM, compound concentration 10 uM
[3] = 24 h, 1 µM, compound concentration 1 uM
[4] = 24 h, 10 µM, compound concentration 10 uM
[5] = 48 h, 1 µM, compound concentration 1 uM
[6] = 48 h, 10 µM, compound concentration 10 uM

## CC(C)S(=O)(=O)c1ccccc1Nc1nc(N[C@@H]2CCCN(CCCCCCCNC(=O)COc3cccc4c3C(=O)N(C3CCC(=O)N(C)C3=O)C4=O)C2)ncc1Cl (stereo partly specified)
[1]
  Population Apoptotic (%): 93% and 83%
  Population Healthy Nuclei (%): 34% and 71%
  Population Hoechst High Intensity Objects (%): 0%
  Population Mitochondria Different-Phenotype (%): 8% and 7%
  Population Mitotic Cells (%): 6% and 16%
  Population Normal (%): 100%
  Population Pyknosed Nuclei (%): 22% and 23%
  Population Tubulin-Different-Phenotype (%): 69% and 61%
  Total Cell Count: 66 and 157
[2]
  Population Apoptotic (%): 85% and 77%
  Population Healthy Nuclei (%): 48% and 56%
  Population Hoechst High Intensity Objects (%): 0% and 1%
  Population Membrane Permeable-Phenotype (%): 80% and 93%
  Population Mitochondria Different-Phenotype (%): 66% and 54%
  Population Mitotic Cells (%): 14% and 22%
  Population Normal (%): 100% and 98%
  Population Pyknosed Nuclei (%): 22% and 37%
  Population Tubulin-Different-Phenotype (%): 100%
[3]
  Population Apoptotic (%): 85% and 89%
  Population Fragmented Nuclei (%): 26% and 13%
  Population Healthy Nuclei (%): 29% and 51%
  Population Hoechst High Intensity Objects (%): 1% and 0%
  Population Membrane Permeable-Phenotype (%): 0% and 6%
  Population Mitochondria Different-Phenotype (%): 0% and 4%
  Population Mitotic Cells (%): 14% and 10%
  Population Normal (%): 98% and 100%
  Population Pyknosed Nuclei (%): 44% and 34%
  Population Tubulin-Different-Phenotype (%): 77% and 84%
  Total Cell Count: 62 and 166
[4]
  Population Apoptotic (%): 85% and 93%
  Population Fragmented Nuclei (%): 8% and 12%
  Population Hoechst High Intensity Objects (%): 0% and 1%
  Population Membrane Permeable-Phenotype (%): 50% and 40%
  Population Mitochondria Different-Phenotype (%): 50% and 64%
  Population Mitotic Cells (%): 14% and 6%
  Population Normal (%): 100% and 98%
  Population Pyknosed Nuclei (%): 84% and 57%
  Population Tubulin-Different-Phenotype (%): 100% and 68%
[5]
  Population Apoptotic (%): 89% and 93%
  Population Fragmented Nuclei (%): 19% and 13%
  Population Healthy Nuclei (%): 29% and 44%
  Population Hoechst High Intensity Objects (%): 0%
  Population Membrane Permeable-Phenotype (%): 5% and 9%
  Population Mitochondria Different-Phenotype (%): 0% and 5%
  Population Mitotic Cells (%): 10% and 6%
  Population Normal (%): 100% and 99%
  Population Pyknosed Nuclei (%): 50% and 41%
  Population Tubulin-Different-Phenotype (%): 70% and 87%
[6]
  Population Apoptotic (%): 100% and 94%
  Population Fragmented Nuclei (%): 9% and 10%
  Population Healthy Nuclei (%): 18% and 14%
  Population Hoechst High Intensity Objects (%): 4% and 3%
  Population Membrane Permeable-Phenotype (%): 75% and 62%
  Population Mitochondria Different-Phenotype (%): 100% and 53%
  Population Mitotic Cells (%): 0% and 5%
  Population Normal (%): 95% and 96%
  Population Pyknosed Nuclei (%): 72% and 75%
  Population Tubulin-Different-Phenotype (%): 75% and 96%

## CCCNc1ccc2ncc(-c3ccncc3)n2n1
[1]
  Population Apoptotic (%): 60% and 74%
  Population Healthy Nuclei (%): 58% and 81%
  Population Hoechst High Intensity Objects (%): 0%
  Population Membrane Permeable-Phenotype (%): 11% and 2%
  Population Mitochondria Different-Phenotype (%): 11% and 0%
  Population Mitotic Cells (%): 40% and 25%
  Population Normal (%): 100%
  Population Pyknosed Nuclei (%): 17% and 14%
  Population Tubulin-Different-Phenotype (%): 76% and 86%
[2]
  Population Apoptotic (%): 81% and 78%
  Population Healthy Nuclei (%): 35% and 57%
  Population Hoechst High Intensity Objects (%): 0% and 1%
  Population Membrane Permeable-Phenotype (%): 6% and 8%
  Population Mitochondria Different-Phenotype (%): 6% and 3%
  Population Mitotic Cells (%): 18% and 22%
  Population Normal (%): 100% and 98%
  Population Pyknosed Nuclei (%): 24% and 33%
  Population Tubulin-Different-Phenotype (%): 68% and 60%
[3]
  Population Apoptotic (%): 66% and 87%
  Population Healthy Nuclei (%): 71% and 89%
  Population Hoechst High Intensity Objects (%): 0%
  Population Membrane Permeable-Phenotype (%): 10% and 3%
  Population Mitochondria Different-Phenotype (%): 3% and 1%
  Population Mitotic Cells (%): 33% and 12%
  Population Normal (%): 100% and 99%
  Population Pyknosed Nuclei (%): 7%
  Population Tubulin-Different-Phenotype (%): 76% and 88%
[4]
  Population Apoptotic (%): 78% and 90%
  Population Healthy Nuclei (%): 26% and 53%
  Population Hoechst High Intensity Objects (%): 0% and 2%
  Population Membrane Permeable-Phenotype (%): 16% and 7%
  Population Mitochondria Different-Phenotype (%): 8% and 7%
  Population Mitotic Cells (%): 21% and 9%
  Population Normal (%): 100% and 97%
  Population Pyknosed Nuclei (%): 31% and 33%
  Population Tubulin-Different-Phenotype (%): 66% and 69%
[5]
  Population Apoptotic (%): 57% and 66%
  Population Healthy Nuclei (%): 71% and 88%
  Population Hoechst High Intensity Objects (%): 0%
  Population Membrane Permeable-Phenotype (%): 6% and 3%
  Population Mitochondria Different-Phenotype (%): 6% and 2%
  Population Mitotic Cells (%): 42% and 33%
  Population Normal (%): 100%
  Population Pyknosed Nuclei (%): 11% and 7%
  Population Tubulin-Different-Phenotype (%): 69% and 86%
[6]
  Population Apoptotic (%): 81% and 78%
  Population Healthy Nuclei (%): 23% and 37%
  Population Hoechst High Intensity Objects (%): 0% and 1%
  Population Mitochondria Different-Phenotype (%): 23% and 8%
  Population Mitotic Cells (%): 18% and 21%
  Population Normal (%): 100% and 98%
  Population Pyknosed Nuclei (%): 29% and 51%
  Population Tubulin-Different-Phenotype (%): 46% and 62%
